Experimental findings from ChEMBL document CHEMBL3351636, “Synthesis and biological evaluation of sophoridinol derivatives as a novel family of potential anticancer agents” (ACS Med Chem Lett, 2014) are described below.

Data set [1] relates to HepG2. In words: Cytotoxicity against human HepG2 cells after 48 hrs by MTT assay. To be noted: HepG2, 48 h. Type of data set: functional, cell-based. In general terms: Formazan colour is commonly taken as a measure of viable cells.
Data set [2] concerns MCF7. The experiment in a line: Cytotoxicity against human MCF7 cells after 48 hrs by MTT assay. It counts as functional, cell-based. Particulars: MCF7, 48 h.
Data set [3] deals with MCF7. The experiment in a line: Cytotoxicity against adriamycin-resistant human MCF7 cells after 48 hrs by MTT assay. It counts as functional, cell-based. To be noted: MCF7, 48 h.
The test system of data set [4] is HepG2. The experiment in a line: Cell cycle arrest in human HepG2 cells assessed as accumulation at G0/G1 phase at 1.25 to 5 ug/ml after 24 hrs using propidium iodide by flow cytometry. It counts as functional, cell-based. In short, it runs like this:
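HepG2 cells incubated 24 h with compound at 1.25, 2.5 and 5.0 μg/mL or left untreated (control); cell cycle distribution read by flow cytometry; significance versus untreated control given as P < 0.05 / P < 0.01.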

A short description of data set [5]: Tmax in Sprague-Dawley rat at 25 mg/kg, po as single dose. Type of data set: ADME, organism-based. Details: dose 25 mg/kg, route oral. Particulars: in vivo. In short, it runs like this: (§1)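 Adult male Sprague–Dawley rats (n = 3) received a single oral dose of 25 mg/kg. Nine blood samples were drawn over 24 h to build a plasma concentration–time curve. Parameters were derived by noncompartmental analysis and reported as mean ± deviation.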

A short description of data set [6]: Cmax in Sprague-Dawley rat at 25 mg/kg, po as single dose. To be noted: in vivo. Type of data set: ADME, organism-based. Details: dose 25 mg/kg, route oral. The method in brief: as §1
Data set [7] is described as follows: AUC (0 to t) in Sprague-Dawley rat at 25 mg/kg, po as single dose. Type of data set: ADME, organism-based. Set-up: dose 25 mg/kg, route oral. Particulars: plasma. In short, it runs like this:
as §1

The nature of data set [8]: AUC (0 to infinity) in Sprague-Dawley rat at 25 mg/kg, po as single dose. Particulars: plasma. Details: time infinity, dose 25 mg/kg, route oral. It counts as ADME, organism-based. The method in brief: as §1
A short description of data set [9]: Mean residence time in Sprague-Dawley rat at 25 mg/kg, po as single dose. It counts as ADME, organism-based. Details: dose 25 mg/kg, route oral. Particulars: in vivo. The method in brief:
as §1

Data set [10] is described as follows: Half life in Sprague-Dawley rat at 25 mg/kg, po as single dose. It counts as ADME, organism-based. Details: dose 25 mg/kg, route oral. To be noted: in vivo. The method in brief:
as §1

Activity calls are given as the source filed them. No cut-off for these calls is given here.

As usually defined, the IC50 is the point on the concentration scale where inhibition reaches its midpoint. On to `COc1ccc(CN2C[C@H]3CCCN4CCC[C@@H]([C@H]34)[C@H]2CCCCO)cc1`, for which the IC50 in the data set on HepG2 [1] was more than 40 µM.
Same read-out and setting: to `COC(=O)CCC[C@@H]1[C@H]2CCCN3CCC[C@H](CN1Cc1cccc(OC)c1)[C@@H]23` belongs 10.7 µM; to `COc1cccc(CN2C[C@H]3CCCN4CCC[C@@H]([C@H]34)[C@H]2CCCCO)c1Cl`, 23.6 µM; to `COC(=O)CCC[C@@H]1[C@H]2CCCN3CCC[C@H](CN1Cc1ccccc1OC)[C@@H]23`, 10.3 µM.
On to `O=C(O)CCC[C@@H]1[C@H]2CCCN3CCC[C@H](CN1Cc1ccc4ccccc4c1)[C@@H]23`, for which, in the data set on HepG2 [1], the IC50 was more than 40 µM.
On the same count and under the same terms, to `OCCCC[C@@H]1[C@H]2CCCN3CCC[C@H](CN1Cc1ccc4ccccc4c1)[C@@H]23` belongs 7.9 µM.
In the data set on HepG2 [1], `CC(=O)O[C@H]1C(=O)[C@@]2(C)[C@H]([C@H](OC(=O)c3ccccc3)[C@]3(O)C[C@H](OC(=O)[C@H](O)[C@@H](NC(=O)c4ccccc4)c4ccccc4)C(C)=C1C3(C)C)[C@]1(OC(C)=O)CO[C@@H]1C[C@@H]2O` [PACLITAXEL] displayed an IC50 of 15.6 µM.
Still for that read-out and setting: the same measure for `CCOc1ccc(CN2C[C@H]3CCCN4CCC[C@@H]([C@H]34)[C@H]2CCCCO)cc1OC`: more than 40 µM; for `COC(=O)CCC[C@@H]1[C@H]2CCCN3CCC[C@H](CN1Cc1ccc(OC)c(OC)c1)[C@@H]23`: more than 40 µM.
Take `OCCCC[C@@H]1[C@H]2CCCN3CCC[C@H](CN1Cc1cccc4ccccc14)[C@@H]23`: the IC50 in the data set on HepG2 [1] was found to be 6.8 µM; in the data set with MCF7 [2] it was 9.07 µM; in the data set with MCF7 [3], 9.51 µM.
With `COc1cccc(CN2C[C@H]3CCCN4CCC[C@@H]([C@H]34)[C@H]2CCCC(=O)O)c1OC`, the IC50 in the data set with HepG2 [1] was more than 40 µM.
On the same count and under the same terms, to `CCC(O)(CC)CCC[C@@H]1[C@H]2CCCN3CCC[C@H](CN1Cc1c4ccccc4cc4ccccc14)[C@@H]23` belongs 2.7 µM; to `COC(=O)CCC[C@@H]1[C@H]2CCCN3CCC[C@H](CN1Cc1c4ccccc4cc4ccccc14)[C@@H]23`, 4.3 µM.
What is called Tmax is the time at which the peak concentration occurs. The Cmax is the peak of the concentration-time curve. Usually AUC(0-t) stands for exposure summed from dosing to a finite time, without extrapolation to infinity. A low value points to low exposure. Broadly, the AUC(0-inf) is total exposure, with the tail of the curve extrapolated. A higher AUC(0-inf) goes with more exposure. The term MRT denotes the average time that molecules of a dose stay in the body. Usually half-life stands for the time in which the quantity being followed falls by half. Read a high half-life as slow decline. Turning to `OCCCC[C@@H]1[C@H]2CCCN3CCC[C@H](CN1Cc1c4ccccc4cc4ccccc14)[C@@H]23`, the half-maximal inhibitory concentration (IC50) with HepG2 [1] amounted to 3.1 µM; in the data set with MCF7 [2], 5.63 µM; with MCF7 [3], 5.94 µM. For the same molecule, the result in the data set with HepG2 [4] was Active. Also, the Tmax in data set [5] turned out to be 4.6 h. In addition, in data set [6], the highest level (Cmax) was 3.4 µM. The molecule further came in with an AUC(0-t) in data set [7] of 10.3 µM·h. The molecule further returned an AUC(0-inf) in data set [8] of 10.5 µM·h. In data set [9], this molecule displayed an MRT of 5.4 h. Besides, the half-life in data set [10] is 12.7 h.
In the data set with HepG2 [1], `COc1ccccc1CN1C[C@H]2CCCN3CCC[C@@H]([C@H]23)[C@H]1CCCCO` showed a half-maximal inhibitory concentration (IC50) of 34.6 µM.
Still for that read-out and setting: to `COC(=O)CCC[C@@H]1[C@H]2CCCN3CCC[C@H](CN1Cc1cccc4ccccc14)[C@@H]23` belongs 3.3 µM.
In turn, `CC(C)(O)CCC[C@@H]1[C@H]2CCCN3CCC[C@H](CN1Cc1c4ccccc4cc4ccccc14)[C@@H]23` yielded an IC50 in the data set on HepG2 [1] of 2.1 µM.
Molecule `COc1cc(CN2C[C@H]3CCCN4CCC[C@@H]([C@H]34)[C@H]2CCCC(=O)O)cc(OC)c1OC` displayed an IC50 with HepG2 [1] of more than 40 µM.
`COC(=O)CCC[C@@H]1[C@H]2CCCN3CCC[C@H](CN1Cc1ccc(OC)c(OC)c1Cl)[C@@H]23` displayed an IC50 in the data set with HepG2 [1] of 8.4 µM.
The molecule `O=C(O)CCC[C@@H]1[C@H]2CCCN3CCC[C@H](CN1Cc1cccc4ccccc14)[C@@H]23` came in with an IC50 with HepG2 [1] of more than 40 µM.
The same measure, in the same setting: the same measure for `COC(=O)CCC[C@@H]1[C@H]2CCCN3CCC[C@H](CN1Cc1cc(OC)c(OC)c(OC)c1)[C@@H]23`: more than 40 µM; for `O=C(CCC[C@@H]1[C@H]2CCCN3CCC[C@H](CN1Cc1c4ccccc4cc4ccccc14)[C@@H]23)c1ccc(Cl)cc1`: 2 µM.
Same read-out and setting: to `COc1ccccc1CN1C[C@H]2CCCN3CCC[C@@H]([C@H]23)[C@H]1CCCC(=O)O` belongs more than 40 µM.
On the same count and under the same terms, the same measure for `COc1ccc(CN2C[C@H]3CCCN4CCC[C@@H]([C@H]34)[C@H]2CCCCO)c(Cl)c1OC`: 15.7 µM; for `COc1cc(CN2C[C@H]3CCCN4CCC[C@@H]([C@H]34)[C@H]2CCCCO)cc(OC)c1OC`: more than 40 µM; for `COC(=O)CCC[C@@H]1[C@H]2CCCN3CCC[C@H](CN1Cc1ccc(OC)cc1)[C@@H]23`: 10.7 µM.
Take `Fc1ccc(C(=CCC[C@@H]2[C@H]3CCCN4CCC[C@H](CN2Cc2c5ccccc5cc5ccccc25)[C@@H]34)c2ccc(F)cc2)cc1`: the IC50 in the data set with HepG2 [1] turned out to be 5.3 µM.
Same read-out and setting: the same measure for `COC(=O)CCC[C@@H]1[C@H]2CCCN3CCC[C@H](CN1Cc1ccc4ccccc4c1)[C@@H]23`: 5.8 µM.
On to `O=C1CCC[C@@H]2[C@H]3CCCN4CCC[C@H](CN12)[C@@H]34` [SOPHORIDINE], for which, in the data set on HepG2 [1], the IC50 is more than 80 µM. Besides, the outcome with HepG2 [4] was Active.
